Measurements: ChEMBL document CHEMBL1765023, “Acetyl analogs of combretastatin A-4: synthesis and biological studies” (Bioorg Med Chem, 2011)

Key:
T47D = assay: Growth inhibition of human T47D cells after 48 hrs by sulforhodamine B assay; format: functional
Procedure, shortened: (§1)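 Tested in the NCI 60 human cancer cell line panel. Cells were exposed continuously for 48 h and proliferation was read by sulforhodamine B staining. GI50 (concentration for 50% growth inhibition), TGI (total growth inhibition) and LC50 were taken from dose–response curves.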

HOP-92 = assay: Growth inhibition of human HOP92 cells after 48 hrs by sulforhodamine B assay; format: functional; settings: HOP-92, 48 h
Procedure, shortened: (§2)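 NCI 60 human cancer cell line screen run at the National Cancer Institute. Cells had 48 h continuous exposure, and proliferation was read by sulforhodamine B staining. GI50 (50% growth inhibition) was taken from dose–response curves.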

NCI-H23 = assay: Growth inhibition of human NCI-H23 cells after 48 hrs by sulforhodamine B assay; format: functional; settings: NCI-H23, 48 h; procedure, shortened: as §2
A498 = assay: Growth inhibition of human A498 cells after 48 hrs by sulforhodamine B assay; format: functional; settings: A498, 48 h; procedure, shortened: as §2
HOP-62 = assay: Growth inhibition of human HOP62 cells after 48 hrs by sulforhodamine B assay; format: functional; settings: HOP-62, 48 h; procedure, shortened: as §2
SF-295 = assay: Growth inhibition of human SF295 cells after 48 hrs by sulforhodamine B assay; format: functional; settings: SF-295, 48 h; procedure, shortened: as §2
U-251 = assay: Growth inhibition of human U251 cells after 48 hrs by sulforhodamine B assay; format: functional; settings: U-251, 48 h; procedure, shortened: as §1
NCI-H322M = assay: Growth inhibition of human NCI-H322M cells after 48 hrs by sulforhodamine B assay; format: functional; procedure, shortened: as §2
OVCAR-4 = assay: Growth inhibition of human OVCAR4 cells after 48 hrs by sulforhodamine B assay; format: functional; settings: OVCAR-4, 48 h; procedure, shortened: as §2
SK-MEL-2 = assay: Growth inhibition of human SK-MEL-2 cells after 48 hrs by sulforhodamine B assay; format: functional; settings: SK-MEL-2, 48 h; procedure, shortened: as §2
SK-MEL-5 = assay: Growth inhibition of human SK-MEL-5 cells after 48 hrs by sulforhodamine B assay; format: functional; settings: SK-MEL-5, 48 h; procedure, shortened: as §2
OVCAR-3 = assay: Growth inhibition of human OVCAR3 cells after 48 hrs by sulforhodamine B assay; format: functional; settings: OVCAR-3, 48 h; procedure, shortened: as §2
B16 = assay: Cytotoxicity against mouse B16 cells by MTT assay; format: functional, cell-based
UACC-257 = assay: Growth inhibition of human UACC257 cells after 48 hrs by sulforhodamine B assay; format: functional; settings: UACC-257, 48 h; procedure, shortened: as §1
[1] = Induction of microtubule depolymerization in […] cells for 18 hrs by indirect immunofluorescence microscopic analysis; format: cell-based
Procedure, shortened: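 Uses A-10 cells, a non-transformed line that arrests in interphase under microtubule-targeting agents. Cells were treated for 18 h and interphase microtubules were visualized by indirect immunofluorescence microscopy, with vehicle-treated controls. Depolymerization was screened at concentrations below 30 µM. For EC50, a range of concentrations was tested, and EC50 is the concentration causing 50% loss of cellular microtubules by microscopy.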

PC-3 = assay: Growth inhibition of human PC3 cells after 48 hrs by sulforhodamine B assay; format: functional; settings: PC-3, 48 h; procedure, shortened: as §2
HCT-116 = assay: Growth inhibition of human HCT116 cells after 48 hrs by sulforhodamine B assay; format: functional; settings: HCT-116, 48 h; procedure, shortened: as §2
ACHN = assay: Growth inhibition of human ACHN cells after 48 hrs by sulforhodamine B assay; format: functional; procedure, shortened: as §2
MDA-MB-231 = assay: Growth inhibition of human MDA-MB-231 cells after 48 hrs by sulforhodamine B assay; format: functional; settings: MDA-MB-231, 48 h; procedure, shortened: as §2
OVCAR-5 = assay: Growth inhibition of human OVCAR5 cells after 48 hrs by sulforhodamine B assay; format: functional; settings: OVCAR-5, 48 h; procedure, shortened: as §2
Mus musculus [2] = assay: Toxicity in DBA2 mouse assessed as change in color, weight and size in kidney at 75 mg/kg, ip QD administered on alternate days for 17 days measured on day 23 relative to control; format: organism-based; design: dose 75 mg/kg, route intraperitoneal; settings: in vivo, 408 h
Procedure, shortened: (§3)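 Healthy female DBA2 mice, 5–7 weeks old, five per group, received 75 mg/kg ip on days 1, 5, 9, 13 and 17. Vehicle was PET (PEG400/ethanol/Tween 80, 6:3:1), 5% glucose and DMSO, with final ethanol 15% and DMSO 10%. Controls received 100 µL vehicle. Body weight was measured every other day. At sacrifice on day 23, blood counts (hematocrit, WBC, granulocytes, platelets) and liver, kidney and spleen appearance and weight were assessed.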

SR = assay: Growth inhibition of human SR cells after 48 hrs by sulforhodamine B assay; format: functional; procedure, shortened: as §1
MDA-MB-468 = assay: Growth inhibition of human MDA-MB-468 cells after 48 hrs by sulforhodamine B assay; format: functional; settings: MDA-MB-468, 48 h; procedure, shortened: as §2
HL-60(TB) = assay: Growth inhibition of human HL-60(TB) cells after 48 hrs by sulforhodamine B assay; format: functional; settings: HL-60, 48 h
Procedure, shortened: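 NCI 60 human cancer cell line panel, tested at the National Cancer Institute. Continuous 48 h drug exposure, with proliferation read by sulforhodamine B staining. Dose–response curves gave GI50 (concentration inhibiting growth by 50%), TGI (total growth inhibition) and LC50.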

BT-549 = assay: Growth inhibition of human BT549 cells after 48 hrs by sulforhodamine B assay; format: functional; settings: BT-549, 48 h; procedure, shortened: as §2
[3] = Growth inhibition of human NCI-ADR-RES cells after 48 hrs by sulforhodamine B assay; format: functional; procedure, shortened: as §2
Mus musculus [4] = assay: Toxicity in DBA2 mouse assessed as change in body weight at 75 mg/kg, ip QD administered on alternate days for 17 days measured on day 23 relative to control; format: organism-based; design: dose 75 mg/kg, route intraperitoneal; settings: in vivo, 408 h; procedure, shortened: as §3
L1210 = assay: Antitumor activity against mouse L1210 cells xenografted in DBA2 mouse assessed as reduction in tumor volume at 50 mg/kg, ip QD administered on alternate days for 17 days measured on day 23; format: functional; settings: route intraperitoneal
Procedure, shortened: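 Female DBA2 mice, 5–7 weeks old, four per group. L1210 cells, passaged through a mouse, were washed three times in PBS and resuspended at 4.0 × 10^6 cells/mL. 100 µL (200,000 cells) was given sc to the flank on day 0. Vehicle-only controls. Tumor length and width were measured by caliper, and volume was compared on day 23.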

SK-OV-3 = assay: Growth inhibition of human SKOV3 cells after 48 hrs by sulforhodamine B assay; format: functional; settings: SK-OV-3, 48 h; procedure, shortened: as §1
K562 = assay: Growth inhibition of human K562 cells after 48 hrs by sulforhodamine B assay; format: functional; settings: K562, 48 h; procedure, shortened: as §2

**Q.** Which GI50 (T47D) does the source give for `COc1ccc(/C=C(/C(C)=O)c2cc(OC)c(OC)c(OC)c2)cc1O` here?
**A.** 100000 nM

**Q.** What about the TGI (T47D; read-out: pTGI) of the same compound?
**A.** > 100000 nM

**Q.** And the GI50 (HOP-92)?
**A.** 3310 nM

**Q.** What about the TGI (HOP-92; read-out: pTGI) of the same compound?
**A.** > 100000 nM

**Q.** What about the GI50 (NCI-H23) of the same compound?
**A.** 355 nM

**Q.** What about the TGI (NCI-H23; read-out: pTGI) of the same compound?
**A.** > 100000 nM

**Q.** And the GI50 (A498)?
**A.** 67.6 nM

**Q.** What about the TGI (A498; read-out: pTGI (converted)) of the same compound?
**A.** 550 nM

**Q.** What about the GI50 (HOP-62) of the same compound?
**A.** 589 nM

**Q.** And the TGI (HOP-62; read-out: pTGI)?
**A.** > 100000 nM

**Q.** What about the GI50 (SF-295) of the same compound?
**A.** 263 nM

**Q.** What about the TGI (SF-295; read-out: pTGI (converted)) of the same compound?
**A.** 1050 nM

**Q.** What about the GI50 (U-251) of the same compound?
**A.** 324 nM

**Q.** What about the TGI (U-251; read-out: pTGI) of the same compound?
**A.** > 100000 nM

**Q.** What about the GI50 (NCI-H322M) of the same compound?
**A.** 513 nM

**Q.** And the TGI (NCI-H322M; read-out: pTGI)?
**A.** > 100000 nM

**Q.** What about the GI50 (OVCAR-4) of the same compound?
**A.** 933 nM

**Q.** What about the TGI (OVCAR-4; read-out: pTGI) of the same compound?
**A.** > 100000 nM

**Q.** And the GI50 (SK-MEL-2)?
**A.** 513 nM

**Q.** What about the TGI (SK-MEL-2; read-out: pTGI) of the same compound?
**A.** > 100000 nM

**Q.** And the GI50 (SK-MEL-5)?
**A.** 132 nM

**Q.** And the TGI (SK-MEL-5; read-out: pTGI (converted))?
**A.** 3090 nM

**Q.** What about the GI50 (OVCAR-3) of the same compound?
**A.** 95.5 nM

**Q.** And the TGI (OVCAR-3; read-out: pTGI (converted))?
**A.** 355 nM

**Q.** And the IC50 (B16)?
**A.** 3500 nM

**Q.** What about the GI50 (UACC-257) of the same compound?
**A.** 186 nM

**Q.** What about the TGI (UACC-257; read-out: pTGI) of the same compound?
**A.** > 100000 nM

**Q.** And the EC50 [1]?
**A.** 1800 nM

**Q.** What about the GI50 (PC-3) of the same compound?
**A.** 191 nM

**Q.** And the TGI (PC-3; read-out: pTGI)?
**A.** > 100000 nM

**Q.** What about the GI50 (HCT-116) of the same compound?
**A.** 331 nM

**Q.** And the TGI (HCT-116; read-out: pTGI)?
**A.** > 100000 nM

**Q.** What about the GI50 (ACHN) of the same compound?
**A.** 1230 nM

**Q.** What about the TGI (ACHN; read-out: pTGI) of the same compound?
**A.** > 100000 nM

**Q.** And the GI50 (MDA-MB-231)?
**A.** 575 nM

**Q.** What about the TGI (MDA-MB-231; read-out: pTGI) of the same compound?
**A.** > 100000 nM

**Q.** What about the GI50 (OVCAR-5) of the same compound?
**A.** 4270 nM

**Q.** What about the TGI (OVCAR-5; read-out: pTGI) of the same compound?
**A.** > 100000 nM

**Q.** What about the Activity (Mus musculus [2]) of the same compound?
**A.** Non-toxic

**Q.** And the GI50 (SR)?
**A.** 26.3 nM

**Q.** What about the TGI (SR; read-out: pTGI) of the same compound?
**A.** > 100000 nM

**Q.** And the GI50 (MDA-MB-468)?
**A.** 170 nM

**Q.** And the TGI (MDA-MB-468; read-out: pTGI (converted))?
**A.** 550 nM

**Q.** What about the GI50 (HL-60(TB)) of the same compound?
**A.** 37.1 nM

**Q.** And the GI50 (BT-549)?
**A.** 427 nM

**Q.** What about the TGI (BT-549; read-out: pTGI (converted)) of the same compound?
**A.** 14100 nM

**Q.** What about the GI50 [3] of the same compound?
**A.** 110 nM

**Q.** What about the Activity (Mus musculus [4]) of the same compound?
**A.** Non-toxic

**Q.** And the inhibition in vivo at 50 mg/kg (L1210)?
**A.** 35%

**Q.** And the GI50 (SK-OV-3)?
**A.** 417 nM

**Q.** And the TGI (SK-OV-3; read-out: pTGI)?
**A.** > 100000 nM

**Q.** What about the GI50 (K562) of the same compound?
**A.** 40.7 nM

**Q.** And the TGI (K562; read-out: pTGI)?
**A.** > 100000 nM
